Results from PMC4083110 (Molecular & Cellular Proteomics : MCP, 2014).
“Also recorded” adds a separate entry of the source.

How the values were obtained:
Shp2/PTPN11 SH2 domain = target: T1, Shp2/PTPN11 SH2 domain (Homo sapiens, UniProt Q06124); experiment: FP saturation binding, construct not stated; conditions: result in words
T1 sequence (Q06124 2-593): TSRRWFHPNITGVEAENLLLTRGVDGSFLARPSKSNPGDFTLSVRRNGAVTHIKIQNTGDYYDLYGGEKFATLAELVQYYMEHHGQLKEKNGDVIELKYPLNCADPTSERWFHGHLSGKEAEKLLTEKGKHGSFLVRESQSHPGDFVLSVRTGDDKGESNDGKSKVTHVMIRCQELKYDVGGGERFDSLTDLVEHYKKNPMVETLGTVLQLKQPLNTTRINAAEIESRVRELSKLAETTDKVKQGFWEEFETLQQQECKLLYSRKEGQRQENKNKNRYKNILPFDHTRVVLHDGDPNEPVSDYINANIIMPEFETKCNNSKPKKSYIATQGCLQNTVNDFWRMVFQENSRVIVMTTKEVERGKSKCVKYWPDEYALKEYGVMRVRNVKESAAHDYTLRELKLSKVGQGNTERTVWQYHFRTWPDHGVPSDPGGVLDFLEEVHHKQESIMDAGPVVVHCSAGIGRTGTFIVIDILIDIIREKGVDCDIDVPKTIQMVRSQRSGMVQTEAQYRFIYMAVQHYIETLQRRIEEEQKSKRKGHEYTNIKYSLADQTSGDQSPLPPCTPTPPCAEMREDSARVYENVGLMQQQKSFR
Summary of the method: (§1)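 Multi-SH2 genes were used as tandem proteins that kept the linker residues. Automated high-throughput FP saturation binding was run against 178 synthetic phosphopeptides from RTK, GAB1 and androgen receptor tyrosine sites. Millipolarization readings were fitted to P_obs = Pmax·[Protein]/(K_D+[Protein]) by least squares regression to give K_D.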

CRK SH2 domain = CRK SH2 domain (Homo sapiens, UniProt P46108); experiment: FP saturation binding; conditions: result in words
Summary of the method: as §1

[1] = target: T2, SHC1 PTB domain (SHC1.PTB) (Homo sapiens, UniProt P29353); experiment: FP saturation binding; conditions: result in words
T2 sequence (P29353 156-339 limits assumed): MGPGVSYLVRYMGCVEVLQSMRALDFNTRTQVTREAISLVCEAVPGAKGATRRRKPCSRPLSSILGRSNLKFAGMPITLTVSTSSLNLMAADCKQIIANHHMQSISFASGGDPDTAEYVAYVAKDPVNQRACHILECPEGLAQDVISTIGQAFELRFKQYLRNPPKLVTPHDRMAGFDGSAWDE
Summary of the method: as §1

SHC1 SH2 domain = target: T3, SHC1 SH2 domain (Homo sapiens, UniProt P29353); experiment: FP saturation binding; conditions: result in words
T3 sequence (P29353 488-579 limits assumed): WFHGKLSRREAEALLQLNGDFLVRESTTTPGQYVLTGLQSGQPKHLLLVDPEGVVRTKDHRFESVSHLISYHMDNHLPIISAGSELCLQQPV
Summary of the method: (§2)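 Tandem SH2 proteins were kept with their linkers. Synthetic phosphotyrosine peptides were run in automated high-throughput FP saturation binding. Millipolarization was fitted to Pobs = Pmax·[Protein]/(KD+[Protein]) by least squares to give KD per protein/peptide pair.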

GRB2 SH2 domain = GRB2 SH2 domain (Homo sapiens, UniProt P62993); experiment: FP saturation binding; conditions: result in words
Summary of the method: as §2

GRAP2 SH2 domain = GRAP2 SH2 domain (Homo sapiens, UniProt O75791); experiment: FP saturation binding; conditions: result in words
Summary of the method: as §2

PLCG2 SH2 domains = target: T4, PLCG2 SH2 domains (Homo sapiens, UniProt P16885); experiment: FP saturation binding, construct not stated; conditions: result in words
T4 sequence (P16885 532-735 limits assumed): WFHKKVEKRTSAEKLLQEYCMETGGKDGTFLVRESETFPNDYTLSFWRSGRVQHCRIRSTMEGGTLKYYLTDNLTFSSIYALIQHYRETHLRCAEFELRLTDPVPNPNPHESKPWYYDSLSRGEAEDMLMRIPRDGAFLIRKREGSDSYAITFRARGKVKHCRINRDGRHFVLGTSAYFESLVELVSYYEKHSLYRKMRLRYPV
Summary of the method: as §1

PLCG1 SH2 domains = target: T5, PLCG1 SH2 domains (Homo sapiens, UniProt P19174); experiment: FP saturation binding, construct not stated; conditions: result in words
T5 sequence (P19174 550-756 limits assumed): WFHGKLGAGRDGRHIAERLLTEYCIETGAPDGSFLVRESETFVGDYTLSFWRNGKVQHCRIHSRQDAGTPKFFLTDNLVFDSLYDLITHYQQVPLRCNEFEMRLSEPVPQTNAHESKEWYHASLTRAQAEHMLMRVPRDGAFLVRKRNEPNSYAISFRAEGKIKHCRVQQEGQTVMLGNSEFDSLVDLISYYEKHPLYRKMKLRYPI
Summary of the method: as §1

[2] = tested on: PIK3R-derived SH2 domains; experiment: FP saturation binding, domain family; set-up: species or system human; conditions: FP, result in words
Summary of the method: as §1

PIK3R1 SH2 domains = PIK3R1 SH2 domains (Homo sapiens, UniProt P27986); experiment: FP saturation binding, construct not stated; conditions: result in words
Summary of the method: as §1

PIK3R3 SH2 domains = experiment: FP saturation binding, construct not stated; set-up: species or system human; conditions: result in words
Summary of the method: as §1

[3] = tested on: c-Src family kinase SH2 domains; experiment: FP saturation binding, domain family; set-up: species or system human; conditions: result in words
Summary of the method: as §1

RASA1 SH2 domains = target: T6, RASA1 SH2 domains (Homo sapiens, UniProt P20936); experiment: FP saturation binding, construct not stated; conditions: result in words
T6 sequence (P20936 181-441 limits assumed): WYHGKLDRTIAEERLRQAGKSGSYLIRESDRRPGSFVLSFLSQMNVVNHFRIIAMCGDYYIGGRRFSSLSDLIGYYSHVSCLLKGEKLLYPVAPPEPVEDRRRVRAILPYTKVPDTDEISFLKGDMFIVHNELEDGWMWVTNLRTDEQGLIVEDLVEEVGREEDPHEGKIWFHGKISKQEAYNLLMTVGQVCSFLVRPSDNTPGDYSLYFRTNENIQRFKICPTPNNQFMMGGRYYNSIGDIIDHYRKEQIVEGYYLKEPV
Summary of the method: as §1

SRC SH2 domain = SRC SH2 domain (Homo sapiens, UniProt P12931); experiment: FP saturation binding; conditions: result in words
Summary of the method: as §1

Sequence of CRK SH2 domain (P46108 13-118 limits assumed): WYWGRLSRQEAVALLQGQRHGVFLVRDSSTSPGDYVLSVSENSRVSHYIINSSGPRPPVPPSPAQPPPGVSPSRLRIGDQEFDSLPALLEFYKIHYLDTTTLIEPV
Sequence of PIK3R1 SH2 domains (P27986 2-724): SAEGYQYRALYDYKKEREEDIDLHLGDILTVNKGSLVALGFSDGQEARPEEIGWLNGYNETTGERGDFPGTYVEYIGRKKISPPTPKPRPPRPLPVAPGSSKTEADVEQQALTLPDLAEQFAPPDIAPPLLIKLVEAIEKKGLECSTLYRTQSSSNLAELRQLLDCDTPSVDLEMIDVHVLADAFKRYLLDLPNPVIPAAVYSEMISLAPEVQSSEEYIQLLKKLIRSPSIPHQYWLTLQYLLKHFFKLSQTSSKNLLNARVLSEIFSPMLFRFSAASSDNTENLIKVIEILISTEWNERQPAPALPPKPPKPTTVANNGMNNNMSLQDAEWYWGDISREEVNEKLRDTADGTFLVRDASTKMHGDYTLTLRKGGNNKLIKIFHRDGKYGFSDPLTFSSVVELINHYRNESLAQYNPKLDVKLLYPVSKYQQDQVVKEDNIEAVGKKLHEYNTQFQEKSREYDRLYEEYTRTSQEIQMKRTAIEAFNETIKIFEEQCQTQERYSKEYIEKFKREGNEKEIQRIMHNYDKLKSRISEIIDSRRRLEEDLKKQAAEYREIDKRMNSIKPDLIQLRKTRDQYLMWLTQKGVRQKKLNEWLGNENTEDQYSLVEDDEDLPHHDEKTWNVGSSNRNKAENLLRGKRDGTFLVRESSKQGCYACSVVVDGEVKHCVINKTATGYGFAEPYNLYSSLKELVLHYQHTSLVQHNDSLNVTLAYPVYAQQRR
Sequence of GRAP2 SH2 domain (O75791 58-149 limits assumed): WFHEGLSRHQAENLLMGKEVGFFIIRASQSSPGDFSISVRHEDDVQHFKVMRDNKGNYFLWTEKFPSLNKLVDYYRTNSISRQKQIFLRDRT
Sequence of GRB2 SH2 domain (P62993 60-152 limits assumed): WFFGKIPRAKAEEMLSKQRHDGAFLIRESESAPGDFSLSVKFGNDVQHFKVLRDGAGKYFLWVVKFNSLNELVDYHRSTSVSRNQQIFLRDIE

With DITVXLLQGRRLd [c-Met Tyr(P)-1295] the “recruitment of Shp2/PTPN11 SH2 domain” value (Shp2/PTPN11 SH2 domain) was “recruit”.
With KLKRXAWKRRWFd [GAB1 Tyr(P)-24] the “recruitment of CRK SH2 domain” value (CRK SH2 domain) was “CRK SH2 domain recruitment” and the “interaction with SHC1 PTB domain” value [1] was “interactions were observed”.
QQMIXDSPPSRAd [GAB1 Tyr(P)-242] was tested, and the “recruitment of CRK SH2 domain” value (CRK SH2 domain) was “no CRK SH2 domain interactions”.
DPQDXLLLINCQd [GAB1 Tyr(P)-183] was tested, and the “interaction with SHC1 PTB domain” value [1] was “interactions were observed” and the “interaction with SHC1 SH2 domain” value (SHC1 SH2 domain) was “interactions were identified”.
For EAALXKNLLHSKd [c-Kit Tyr(P)-703], the “recruitment of GRB2 SH2 domain” value (GRB2 SH2 domain) was “detectably recruited” and the “recruitment of GRAP2 SH2 domain” value (GRAP2 SH2 domain) was “detectably recruited”.
DRIFXLVADSEEd [GAB1 Tyr(P)-95] was tested, and the “recruitment of CRK SH2 domain” value (CRK SH2 domain) was “CRK SH2 domain recruitment” and the “interaction with SHC1 SH2 domain” value (SHC1 SH2 domain) was “interactions were identified”.
In the case of PIDYXFPPQKTCd [AR Tyr(P)-553], the “recruitment of PLCG2 SH2 domains” value (PLCG2 SH2 domains) is reported as “recruitment sites”, the “recruitment of PLCG1 SH2 domains” value (PLCG1 SH2 domains) is reported as “recruitment sites” and the “recruitment of PIK3R (PI3KR) SH2 domains” value [2] is reported as “relatively high affinity”.
For LDENXVPMNPNSd [GAB1 Tyr(P)-447], the “recruitment of PIK3R1” value (PIK3R1 SH2 domains) was “confirmed” and the “recruitment of PIK3R3” value (PIK3R3 SH2 domains) was “high affinity”.
With PAEMXDIMKTCWd [c-Kit Tyr(P)-900] the “recruitment of c-Src family kinase SH2 domains” value [3] was “recruited”.
With VSISXDIPPTPGd [GAB1 Tyr(P)-307] the “recruitment of RASA1 SH2 domains” value (RASA1 SH2 domains) was “confirmed”, the “recruitment of CRK SH2 domain” value (CRK SH2 domain) was “no CRK SH2 domain interactions” and the “recruitment of PLCG1 SH2 domains” value (PLCG1 SH2 domains) was “confirmed”.
In the case of LPPPXQLINVPPd [GAB1 Tyr(P)-162], the “interaction with SHC1 SH2 domain” value (SHC1 SH2 domain) is reported as “unable to detect”.
In the case of VKPIXFHTQ [AR Tyr(P)-915], the “recruitment of PLCG2 SH2 domains” value (PLCG2 SH2 domains) is reported as “recruitment sites” and the “recruitment of PLCG1 SH2 domains” value (PLCG1 SH2 domains) is reported as “recruitment sites”.
LQPEXCPDPLYEd [c-Met Tyr(P)-1307] was tested, and the “recruitment of Shp2/PTPN11 SH2 domain” value (Shp2/PTPN11 SH2 domain) was “recruit” and the “recruitment of PIK3R (PI3KR) SH2 domains” value [2] was “moderate recruitment”.
In the case of SEENXVPMNPNLd [GAB1 Tyr(P)-627], the “recruitment of PIK3R1” value (PIK3R1 SH2 domains) is reported as “confirmed”, the “interaction with SHC1 SH2 domain” value (SHC1 SH2 domain) is reported as “interactions were identified” and the “recruitment of PIK3R3” value (PIK3R3 SH2 domains) is reported as “high affinity”.
In the case of FENSXIFDINTId [GAB1 Tyr(P)-83], the “interaction with SHC1 PTB domain” value [1] is reported as “interactions were observed” and the “interaction with SHC1 SH2 domain” value (SHC1 SH2 domain) is reported as “interactions were identified”.
With QSRDXYNFPLALd [AR Tyr(P)-362] the “recruitment of RASA1 SH2 domains” value (RASA1 SH2 domains) was “interacted”, the “recruitment of PLCG2 SH2 domains” value (PLCG2 SH2 domains) was “recruitment sites” and the “recruitment of PLCG1 SH2 domains” value (PLCG1 SH2 domains) was “interacted; also recorded: recruitment sites”. The “interaction with SRC SH2 domain” value (SRC SH2 domain) was “interacted” and the “recruitment of PIK3R (PI3KR) SH2 domains” value [2] was “interacted; also recorded: relatively high affinity”.
